Compound activity: PubChem BioAssay, several laboratories
Insulin prom inh: TRM-6 insulin promoter activity inhibition; TRM-6 cells (human fetal islet line), insulin promoter-eGFP reporter, imaging; reporter expression induced with tamoxifen; inhibition, % at 2 µM; hit rate 0.9% among 130,000; AID 1273;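 active = inhibition above the mean plus 3 SD, with well images judged a real hit on visual review, cut at about 60% in these data, passing the limit was not always enough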
ROMK primary: human ROMK K+ channel modulation, primary screen; P48048; Tet-inducible ROMK, thallium flux fluorescence; actives lie on both sides; B-score at 10 µM; hit rate 2% among 130,000; AID 1918;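 active = signal ratio slope over the read window, or its plate-corrected B-score, at least 3 SD from the plate mean, either direction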;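 note: B-score of the F/F0 ratio slope over 7 to 12 s after thallium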
Target sequence (P48048 whole entry, looked up): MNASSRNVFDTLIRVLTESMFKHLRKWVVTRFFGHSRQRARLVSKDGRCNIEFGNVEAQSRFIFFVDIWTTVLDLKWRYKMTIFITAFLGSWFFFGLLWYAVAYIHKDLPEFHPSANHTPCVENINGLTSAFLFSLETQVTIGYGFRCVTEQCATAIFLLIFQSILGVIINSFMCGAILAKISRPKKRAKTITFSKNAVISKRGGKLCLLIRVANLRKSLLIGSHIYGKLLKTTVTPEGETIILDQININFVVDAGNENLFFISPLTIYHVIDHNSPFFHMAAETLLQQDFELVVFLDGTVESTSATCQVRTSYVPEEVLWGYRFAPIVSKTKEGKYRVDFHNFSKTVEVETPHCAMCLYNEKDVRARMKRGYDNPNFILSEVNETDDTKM
MT stabilizer: stabilizes microtubules in HeLa cells; % tubulin-high responders, % at 10 µM; hit rate 0.83% among 200,000; HeLa tubulin immunostaining HCS, 24 h; share of cells brighter than vehicle mean+2SD; AID 2205;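 active = plate Z-score above 3 for both tubulin-high and condensed-nucleus cell shares, with cell loss under 80%, at 10 µM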;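 note: anti alpha tubulin signal scored within the nucleus-defined area of each cell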
b-catenin transl: beta-catenin nuclear translocation modulation; nuclear translocation activity, % at 5 µM; hit rate 0.3% among 190,000; HeLa beta-catenin nuclear translocation, immunofluorescence imaging;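 active = nuclear translocation activity above 50% at 5 µM, with a well cell count of 50 or more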;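 note: per-cell ratio of nuclear to cytoplasmic median beta-catenin stain intensity; plate controls were DMSO negative control for no effect and GSK-3 inhibitor IX positive control for full effect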
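Test system: human HeLa cell line; Doses: 5 µM primary, 0.02–20 µM confirmation; Incubation: 24 h compound exposure, 37°C; Detection: beta-catenin immunofluorescence imaging with DAPI; Read-out: beta-catenin nuclear/cytoplasmic ratio, % activation.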
HSV augment: HSV replication enhancement. HSV replication augmentation in cells, fold increase. maximum fold increase. hit rate 0.005% among 220,000; in the data active = maximum fold increase above about 1.5; tested in PC3 cells
Numbers without * were called inactive. This is a sample that favours compounds with a hit; in the whole collection about 2.4% have one here.

Screening CCCc1nc2sc3c(SCC(=O)NCc4ccco4)ncnc3c2c2c1CCC2 returned Insulin prom inh -3.7, ROMK primary 0.121, MT stabilizer 15.2*, b-catenin transl 76.9* and HSV augment inactive.
Screening Fc1ccccc1COc1ccc2ccccc2c1CNc1nn[nH]n1 returned Insulin prom inh -81.8, ROMK primary -0.278, MT stabilizer 18.4*, b-catenin transl -4.3 and HSV augment inactive.
Cc1cccc(Cl)c1OCCCCn1ccnc1 was read as Insulin prom inh 20.0, MT stabilizer 4.6, b-catenin transl 2.5 and HSV augment inactive.
`S=C(Nc1ccccc1)N1CCN(c2ccc(N3CCOCC3)nn2)CC1` gave Insulin prom inh 75.0*, ROMK primary -0.798, MT stabilizer 3.9, b-catenin transl 1.0 and HSV augment inactive.
`O=S(=O)(NC1=NCCC1)c1cccc(NS(=O)(=O)c2ccc(OC(F)(F)F)cc2)c1` gave Insulin prom inh 39.5, ROMK primary -0.551, MT stabilizer 2.3, b-catenin transl -1.2 and HSV augment inactive.
O=C(CCCC(=O)NCc1ccc(F)cc1)NCc1ccc(F)cc1 was read as ROMK primary -0.542, MT stabilizer 5.0, b-catenin transl -0.3 and HSV augment inactive.
COc1ccc(C2N(S(=O)(=O)c3ccccc3)CCN2S(=O)(=O)c2ccc(C)cc2)cc1 (stereo unspecified) was read as ROMK primary 1.21, MT stabilizer 1.0, b-catenin transl 0.3 and HSV augment inactive.
`COCCNC(=O)/C(C#N)=C/C=C/c1ccccc1[N+](=O)[O-]` gave ROMK primary 0.00549, MT stabilizer 2.0, b-catenin transl 4.4 and HSV augment inactive.
CCOC(=O)c1ccc(NC(=O)Nc2ccon2)cc1 was read as b-catenin transl 93.4* and HSV augment inactive.
`O=[N+]([O-])c1cccc(-c2nc3ccc([N+](=O)[O-])cc3[nH]2)c1` gave Insulin prom inh 91.7*, ROMK primary -2.78, MT stabilizer 1.4, b-catenin transl 1.9 and HSV augment inactive.
For Cc1ccccc1Cn1cc(NC(=O)c2nn(C)cc2Cl)cn1 the results were ROMK primary -0.339, MT stabilizer 3.6, b-catenin transl 3.6 and HSV augment inactive.
Screening Cc1cc(N2CCN(c3cccc(C(F)(F)F)c3)CC2)n2ncnc2n1 returned Insulin prom inh -38.7, ROMK primary 0.197, MT stabilizer 3.3, b-catenin transl 0.1 and HSV augment inactive.
Screening CCN1C(=O)C(CC(=O)Nc2ccc(OC)cc2)N(Cc2ccc3c(c2)OCO3)C1=S (stereo unspecified) returned Insulin prom inh 8.0, MT stabilizer 1.8 and HSV augment inactive.
Cc1ccc(CN2CCN(c3ccccn3)CC2)s1 was read as Insulin prom inh 72.2*, ROMK primary 0.103, MT stabilizer 1.5 and HSV augment inactive.
`O=C(CCSc1nc(-c2ccco2)cc(C(F)(F)F)n1)NCCc1ccccc1` gave Insulin prom inh -29.7, MT stabilizer 2.3 and HSV augment inactive.
For CN(C)c1ccc(C(=O)c2ccc(N(C)C)c(N)c2)cc1N the results were Insulin prom inh 10.3, MT stabilizer 23.0*, b-catenin transl 4.9 and HSV augment inactive.
For C=CCc1cccc(CNc2c(C)n(C)n(-c3ccccc3)c2=O)c1O the results were Insulin prom inh 75.8*, MT stabilizer 9.6 and HSV augment inactive.
`O=C(Nc1cccc(F)c1)C1C2C=CC3(CN(CCCN4CCOCC4)C(=O)C13)O2` (stereo unspecified) gave MT stabilizer 4.1, b-catenin transl -0.2 and HSV augment inactive.
Screening COc1ccc2ccccc2c1C(=O)/C=C\c1ccoc1 returned Insulin prom inh 78.6*, ROMK primary 0.216, MT stabilizer 4.6, b-catenin transl -1.6 and HSV augment inactive.
CN1CCN(Cc2c(O)ccc3occ(C(=O)c4ccccc4)c23)CC1 was read as MT stabilizer 2.9, b-catenin transl -1.6 and HSV augment inactive.
Screening O=C1NCCN(Cc2ccoc2)C1CC(=O)N(CCO)Cc1ccccc1 (stereo unspecified) returned ROMK primary 0.511, MT stabilizer 4.2, b-catenin transl -0.8 and HSV augment inactive.
CCOC(=O)c1c(C)c(C(=O)Nc2ccc3c(c2)OCCO3)c(C)n1CC was read as ROMK primary 2.18, MT stabilizer 30.5*, b-catenin transl -0.3 and HSV augment inactive.
CCCOc1ccccc1C1CC(=O)Nc2cc3c(cc21)OCCO3 (stereo unspecified) was read as Insulin prom inh -72.5, MT stabilizer 13.4* and b-catenin transl -1.1.
